# Experimental data taken from ChEMBL document CHEMBL1641462, “Synthesis and in vivo evaluation of ¹⁸F-fluoroethyl GF120918 and XR9576 as positron emission tomography probes for assessing the function of drug efflux transporters” (Bioorg Med Chem, 2011).
# Columns and labels:
# Heart [1] = assay: Biodistribution in FVB mouse heart assessed per gram of tissue at 1 to 4.8 MBq, iv after 30 mins; type: ADME, organism-based; details: in vivo, 0.5 h
# Outline: (§1)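 Male FVB mice (8–10 weeks, 25–29 g) received tracer iv (1.0–4.8 MBq, 7.1–34 pmol). Killed by cervical dislocation at 5, 15, 30, 60 or 90 min. Blood taken by heart puncture; tissues dissected, weighed and gamma-counted. Activity decay-corrected to injection time and given as %ID/g; mean ± SD, n = 4 per time point.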
# [2] = Biodistribution in FVB mouse small intestine assessed per gram of tissue at 1 to 4.8 MBq, iv after 30 mins; type: ADME, organism-based; details: in vivo, 0.5 h
# Outline: (§2)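 Male FVB mice (8–10 weeks, 25–29 g) given tracer 1.0–4.8 MBq/7.1–34 pmol iv; killed by cervical dislocation at set times (n = 4 per group). Blood by heart puncture; tissues dissected, weighed and gamma counted. Radioactivity decay-corrected to injection time, expressed as %ID/g, mean ± SD.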
# Spleen [3] = assay: Biodistribution in FVB mouse spleen assessed per gram of tissue at 1 to 4.8 MBq, iv after 90 mins; type: ADME, organism-based; details: in vivo, 1.5 h; outline: as §2
# Pancreas [4] = assay: Biodistribution in FVB mouse pancreas assessed per gram of tissue at 1 to 4.8 MBq, iv after 30 mins; type: ADME, organism-based; details: in vivo, 0.5 h; outline: as §2
# Brain [5] = assay: Biodistribution in FVB mouse brain assessed per gram of tissue at 1 to 4.8 MBq, iv after 15 mins; type: ADME, organism-based; details: in vivo, 0.25 h; outline: as §1
# Plasma = assay: Metabolic stability in FVB mouse plasma assessed as recovery of radioactivity at 1 to 4.8 MBq, iv by HPLC analysis; type: ADME, organism-based; details: in vivo
# Outline: (§3)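 Brain homogenate or plasma from tracer plus GF120918 (5 mg/kg) co-injected FVB mice deproteinized with equal volume ice-cold acetonitrile; radioactivity in supernatant, precipitate and HPLC waste gamma counted to give recovery, mean ± SD (n = 7).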
# Pancreas [6] = assay: Biodistribution in FVB mouse pancreas assessed per gram of tissue at 1 to 4.8 MBq, iv after 15 mins; type: ADME, organism-based; details: in vivo, 0.25 h; outline: as §2
# Blood [7] = assay: Biodistribution in FVB mouse blood assessed per gram of tissue at 1 to 4.8 MBq, iv after 5 mins; type: ADME, organism-based; details: in vivo; outline: as §1
# Heart [8] = assay: Biodistribution in FVB mouse heart assessed per gram of tissue at 1 to 4.8 MBq, iv after 90 mins; type: ADME, organism-based; details: in vivo, 1.5 h; outline: as §1
# [9] = Fold increase in testis-to-blood ratio of drug level in FVB mouse at 1 to 4.8 MBq, iv co-administered with 5 mg/kg, iv of GF120918; details: testis and blood, with GF120918, 5 mg/kg iv
# Blood [10] = assay: AUC (0 to 60 mins) in wild type mouse blood at 2.8 to 5.6 MBq, iv; type: ADME, tissue-based
# Outline: (§4)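 Small-animal PET in male wild-type and knockout mice under isoflurane (1.0–1.5%), prone on the scanner bed. Tracer (2.8–5.6 MBq, 20–40 pmol) given iv, with or without co-injected GF120918 at 5 mg/kg. Dynamic 60-min list-mode scan. Decay-corrected SUV read from ROIs on brain, and on the ventricular cavity for blood. AUC taken over 0–60 min in SUV·min; n = 4 per group.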
# Pancreas [11] = assay: Biodistribution in FVB mouse pancreas assessed per gram of tissue at 1 to 4.8 MBq, iv after 90 mins; type: ADME, organism-based; details: in vivo, 1.5 h; outline: as §2
# Spleen [12] = assay: Biodistribution in FVB mouse spleen assessed per gram of tissue at 1 to 4.8 MBq, iv after 15 mins; type: ADME, organism-based; details: in vivo, 0.25 h; outline: as §2
# Lung [13] = assay: Biodistribution in FVB mouse lung assessed per gram of tissue at 1 to 4.8 MBq, iv after 60 mins; type: ADME, organism-based; details: in vivo, 1 h; outline: as §1
# Heart [14] = assay: Biodistribution in FVB mouse heart assessed per gram of tissue at 1 to 4.8 MBq, iv after 60 mins; type: ADME, organism-based; details: in vivo, 1 h; outline: as §1
# Muscle tissue [15] = assay: Biodistribution in FVB mouse muscle assessed per gram of tissue at 1 to 4.8 MBq, iv after 5 mins; type: ADME, organism-based; details: in vivo; outline: as §1
# Kidney [16] = assay: Biodistribution in FVB mouse kidney assessed per gram of tissue at 1 to 4.8 MBq, iv after 15 mins; type: ADME, organism-based; details: in vivo, 0.25 h; outline: as §1
# [17] = Biodistribution in FVB mouse small intestine assessed per gram of tissue at 1 to 4.8 MBq, iv after 60 mins; type: ADME, organism-based; details: in vivo, 1 h; outline: as §2
# Kidney [18] = assay: Biodistribution in FVB mouse kidney assessed per gram of tissue at 1 to 4.8 MBq, iv after 5 mins; type: ADME, organism-based; details: in vivo; outline: as §1
# Brain [19] = assay: Biodistribution in FVB mouse brain assessed per gram of tissue at 1 to 4.8 MBq, iv after 30 mins; type: ADME, organism-based; details: in vivo, 0.5 h; outline: as §1
# Bone [20] = assay: Biodistribution in FVB mouse bone assessed per gram of tissue at 1 to 4.8 MBq, iv after 5 mins; type: ADME, organism-based, Bone element; details: in vivo; outline: as §1
# [21] = Biodistribution in FVB mouse small intestine assessed per gram of tissue at 1 to 4.8 MBq, iv after 5 mins; type: ADME, organism-based; details: in vivo; outline: as §2
# Pancreas [22] = assay: Biodistribution in FVB mouse pancreas assessed per gram of tissue at 1 to 4.8 MBq, iv after 5 mins; type: ADME, organism-based; details: in vivo; outline: as §2
# Blood [23] = assay: AUC (0 to 60 mins) in P-gp/BCRP knockout mouse blood at 2.8 to 5.6 MBq, iv; type: ADME, tissue-based; outline: as §4
# Brain [24] = assay: AUC (0 to 60 mins) in P-gp/BCRP knockout mouse brain at 2.8 to 5.6 MBq, iv; type: ADME, organism-based; details: in vivo; outline: as §4
# Lung [25] = assay: Biodistribution in FVB mouse lung assessed per gram of tissue at 1 to 4.8 MBq, iv after 5 mins; type: ADME, organism-based; details: in vivo; outline: as §1
# Liver = assay: Biodistribution in FVB mouse liver assessed per gram of tissue at 1 to 4.8 MBq, iv after 90 mins; type: ADME, organism-based; details: in vivo, 1.5 h; outline: as §1
# Kidney [26] = assay: Biodistribution in FVB mouse kidney assessed per gram of tissue at 1 to 4.8 MBq, iv after 60 mins; type: ADME, organism-based; details: in vivo, 1 h; outline: as §1
# Brain [27] = assay: AUC (0 to 60 mins) in BCRP knockout mouse brain at 2.8 to 5.6 MBq, iv; type: ADME, organism-based; details: in vivo; outline: as §4
# Muscle tissue [28] = assay: Biodistribution in FVB mouse muscle assessed per gram of tissue at 1 to 4.8 MBq, iv after 30 mins; type: ADME, organism-based; details: in vivo, 0.5 h; outline: as §1
# Bone [29] = assay: Biodistribution in FVB mouse bone assessed per gram of tissue at 1 to 4.8 MBq, iv after 90 mins; type: ADME, organism-based, Bone element; details: in vivo, 1.5 h; outline: as §1
# Brain [30] = assay: Metabolic stability in FVB mouse brain assessed as recovery of radioactivity at 1 to 4.8 MBq, iv by HPLC analysis; type: ADME, organism-based; details: in vivo; outline: as §3
# Bone [31] = assay: Biodistribution in FVB mouse bone assessed per gram of tissue at 1 to 4.8 MBq, iv after 30 mins; type: ADME, organism-based, Bone element; details: in vivo, 0.5 h; outline: as §1
# Spleen [32] = assay: Biodistribution in FVB mouse spleen assessed per gram of tissue at 1 to 4.8 MBq, iv after 30 mins; type: ADME, organism-based; details: in vivo, 0.5 h; outline: as §2
# Blood [33] = assay: Biodistribution in FVB mouse blood assessed per gram of tissue at 1 to 4.8 MBq, iv after 15 mins; type: ADME, organism-based; details: in vivo, 0.25 h; outline: as §1
SMILES,Drug uptake (Heart [1]) [% ID/g],Drug uptake [2] [% ID/g],Drug uptake (Spleen [3]) [% ID/g],Drug uptake (Pancreas [4]) [% ID/g],Drug uptake (Brain [5]) [% ID/g],Stability (Plasma) [%],Drug uptake (Pancreas [6]) [% ID/g],Drug uptake (Blood [7]) [% ID/g],Drug uptake (Heart [8]) [% ID/g],Fold increase [9],AUC (Blood [10]) [SUV·min],Drug uptake (Pancreas [11]) [% ID/g],Drug uptake (Spleen [12]) [% ID/g],Drug uptake (Lung [13]) [% ID/g],Drug uptake (Heart [14]) [% ID/g],Drug uptake (Muscle tissue [15]) [% ID/g],Drug uptake (Kidney [16]) [% ID/g],Drug uptake [17] [% ID/g],Drug uptake (Kidney [18]) [% ID/g],Drug uptake (Brain [19]) [% ID/g],also measured
COc1cc(NC(=O)c2cnc3ccccc3c2)c(C(=O)Nc2ccc(CCN3CCc4cc(OC)c(OCC[18F])cc4C3)cc2)cc1OC,2.86,14.09,7.42,8.56,0.11,95.3,8.27,1.39,1.74,5,33.2,13.56,6.73,16.06,2.09,2.23,16.09,22.42,18,0.11,Drug uptake (Bone [20]): 2.17 % ID/g; Drug uptake [21]: 5.67 % ID/g; Drug uptake (Pancreas [22]): 6.05 % ID/g; AUC (Blood [23]): 33.9 SUV·min; AUC (Brain [24]): 32.9 SUV·min; Drug uptake (Lung [25]): 22.5 % ID/g; Drug uptake (Liver): 22.18 % ID/g; Drug uptake (Kidney [26]): 11.29 % ID/g; SUV (Brain [27]): 6.5; Drug uptake (Muscle tissue [28]): 1.04 % ID/g; Drug uptake (Bone [29]): 1.45 % ID/g; Stability (Brain [30]): 92.5%; Drug uptake (Bone [31]): 1.45 % ID/g; Drug uptake (Spleen [32]): 6.34 % ID/g; Drug uptake (Blood [33]): 0.88 % ID/g
COc1cc2c(cc1OC)CN(CCc1ccc(NC(=O)c3cccc4c(=O)c5cccc(OCC[18F])c5[nH]c34)cc1)CC2,1.38,7.6,4.71,11.15,0.16,94.1,9.68,1.39,0.85,7,25.6,15.21,5.34,6.16,1.19,1.75,24.17,12.48,20.65,0.14,Drug uptake (Bone [20]): 1.99 % ID/g; Drug uptake [21]: 4.51 % ID/g; Drug uptake (Pancreas [22]): 6.12 % ID/g; AUC (Blood [23]): 25 SUV·min; AUC (Brain [24]): 39.8 SUV·min; Drug uptake (Lung [25]): 19.6 % ID/g; Drug uptake (Liver): 14.82 % ID/g; Drug uptake (Kidney [26]): 23.44 % ID/g; SUV (Brain [27]): 5; Drug uptake (Muscle tissue [28]): 0.62 % ID/g; Drug uptake (Bone [29]): 1.3 % ID/g; Stability (Brain [30]): 91.4%; Drug uptake (Bone [31]): 1.63 % ID/g; Drug uptake (Spleen [32]): 5.82 % ID/g; Drug uptake (Blood [33]): 0.72 % ID/g
